{"data": "Measurements pooled from the literature", "target": "Tyrosine-protein kinase Mer (MERTK, Homo sapiens, UniProt Q12866)", "Residues used in one study (Q12866 21-999)": "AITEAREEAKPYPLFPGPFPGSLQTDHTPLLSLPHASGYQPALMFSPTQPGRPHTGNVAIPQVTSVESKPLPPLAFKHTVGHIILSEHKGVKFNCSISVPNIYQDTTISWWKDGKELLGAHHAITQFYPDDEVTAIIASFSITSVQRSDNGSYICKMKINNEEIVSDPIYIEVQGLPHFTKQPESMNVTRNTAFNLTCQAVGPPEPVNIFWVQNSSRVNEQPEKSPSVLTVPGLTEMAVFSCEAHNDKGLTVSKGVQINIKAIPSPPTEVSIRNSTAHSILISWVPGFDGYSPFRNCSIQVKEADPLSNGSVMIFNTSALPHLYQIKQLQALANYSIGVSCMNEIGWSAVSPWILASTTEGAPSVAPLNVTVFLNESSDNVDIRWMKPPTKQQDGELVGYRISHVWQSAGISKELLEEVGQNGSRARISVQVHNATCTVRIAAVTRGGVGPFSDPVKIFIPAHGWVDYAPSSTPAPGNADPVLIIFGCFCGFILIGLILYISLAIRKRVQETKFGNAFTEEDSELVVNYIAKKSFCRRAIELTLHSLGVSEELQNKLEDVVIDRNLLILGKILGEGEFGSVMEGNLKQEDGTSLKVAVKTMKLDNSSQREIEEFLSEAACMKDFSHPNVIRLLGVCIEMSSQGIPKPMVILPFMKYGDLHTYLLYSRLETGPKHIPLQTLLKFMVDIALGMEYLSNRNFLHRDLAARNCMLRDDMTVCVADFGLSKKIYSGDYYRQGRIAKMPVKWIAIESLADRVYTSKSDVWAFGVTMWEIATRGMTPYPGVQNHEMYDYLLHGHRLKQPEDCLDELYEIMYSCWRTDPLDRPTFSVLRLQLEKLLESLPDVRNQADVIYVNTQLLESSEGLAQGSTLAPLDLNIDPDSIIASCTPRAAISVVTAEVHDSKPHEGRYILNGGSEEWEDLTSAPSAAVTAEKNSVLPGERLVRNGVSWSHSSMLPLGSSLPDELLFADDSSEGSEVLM"}
{"Compound": "O=C(Nc1c[nH]nc1C(=O)NC1CCNCC1)c1cc(F)cc(F)c1", "test": "binding, competition with immobilised ligand", "conditions": "1 µM", "remaining binding [%]": 100}
{"Compound": "C=CC(=O)N1CCC(C(=O)NCC(=O)N2CCN(c3nc(-c4cnc(N)nc4C(F)F)nc(N4CCOCC4)n3)CC2)CC1", "test": "binding, competition with immobilised ligand", "conditions": "1 µM", "remaining binding [%]": 94}
{"Compound": "c1cnn2ncc(-c3ccnc(N4CCC45COC5)n3)c2c1", "test": "binding", "conditions": "1 µM", "remaining binding [%]": 87}
{"Compound": "O=C(N[C@H]1CCCCC/C=C\\C2C[C@@]2(C(=O)O)NC(=O)[C@@H]2C[C@@H](Oc3ccncc3)CN2C1=O)OC1CCCC1 (stereo partly drawn)", "test": "binding, competition with immobilised ligand", "conditions": "1 µM", "remaining binding [%]": 64}
{"Compound": "N[C@H]1CCN(c2nccc(-c3cnn4ncccc34)n2)C1", "test": "binding", "conditions": "1 µM", "remaining binding [%]": 100}
{"Compound": "Nc1ncc2c(n1)-c1c([nH]c3ccc(C#CC4CC4)cc13)CCCC2", "test": "binding, competition with immobilised ligand", "conditions": "1 µM", "remaining binding [%]": 100}
{"Compound": "FC(F)(F)c1ccc2c(c1)nc(-c1cccnc1)n2C1CC1", "test": "cell-free assay, competition with immobilised ligand", "conditions": "1 µM", "remaining binding [%]": 79}
{"Compound": "O=C(NCCCN1CCOCC1)c1ccc(Nc2ncc(Cl)c(-c3ccc(Cl)s3)n2)cc1", "test": "binding, competition with immobilised ligand", "conditions": "1 µM", "remaining binding [%]": 5.5}
{"Compound": "CN(c1nccc(-c2cnn3ncccc23)n1)C1CC1", "test": "binding", "conditions": "1 µM", "remaining binding [%]": 100}
{"Compound": "O=C(NCCCN1CCOCC1)c1ccc(Nc2nccc(-c3cc4ccccc4s3)n2)cc1", "test": "binding, competition with immobilised ligand", "conditions": "1 µM", "remaining binding [%]": 45}
{"Compound": "CNC(=O)[C@@H]1CC[C@@H](n2c(-c3ccc4cnccc4c3)nc3ccc(C(=O)NCc4cccc(C(N)=O)c4)cc32)C1", "test": "binding, competition with immobilised ligand", "conditions": "1 µM", "remaining binding [%]": 100}
{"Compound": "CCc1ccccc1C(=O)Nc1n[nH]c2c(C)c(F)c(C3C(C#N)=C(C)N(C)C(C)=C3C#N)cc12", "test": "cell-free assay, competition with immobilised ligand", "conditions": "1 µM", "remaining binding [%]": 80}
{"Compound": "F[C@@H]1CCN(c2nccc(-c3cnn4ncccc34)n2)C1", "test": "binding", "conditions": "1 µM", "remaining binding [%]": 100}
{"Compound": "O=C(c1ccc(Nc2ncc(Cl)c(-c3cc4ccccc4s3)n2)cc1)N1CCC(N2CCCC2)CC1", "test": "binding, competition with immobilised ligand", "conditions": "1 µM", "remaining binding [%]": 1.8}
{"Compound": "CS(=O)(=O)c1cc(C2(NC(=O)c3cncc4c3cnn4-c3ccc(F)cc3)CC2)ccn1", "test": "cell-free assay, competition with immobilised ligand", "conditions": "1 µM", "remaining binding [%]": 100}
{"Compound": "CC1CCCN1c1nccc(-c2cnn3ncccc23)n1 (stereo not drawn)", "test": "binding", "conditions": "1 µM", "remaining binding [%]": 98}
{"Compound": "C[C@@H](c1ccc(-n2cnc3c(N)ncnc32)cc1)N1CCc2nn(C)c(Cc3ccccc3)c2C1=O", "test": "binding, competition with immobilised ligand", "conditions": "0.1 µM", "remaining binding [%]": 100}
{"Compound": "COc1cc(-c2cn(C3CCc4c(F)cccc4N(CC(F)(F)F)C3=O)nn2)ccc1-n1cnc(C)c1 (stereo not drawn)", "test": "cell-free assay, competition with immobilised ligand", "conditions": "1 µM", "remaining binding [%]": 100}
{"Compound": "C[C@H]1CCN(c2nccc(-c3cnn4ncccc34)n2)C1", "test": "binding", "conditions": "1 µM", "remaining binding [%]": 94}
{"Compound": "C[C@@]1(Cc2ccc(C#N)cc2)C(=O)N(c2cc(Cl)cc(Cl)c2)c2ncc(C(=O)NC3(c4nc(C5CCC5)no4)CC3)n21", "test": "cell-free assay, competition with immobilised ligand", "conditions": "1 µM", "remaining binding [%]": 100}
{"Compound": "CCN1CCN(Cc2ccc(C(=O)Nc3ccc(C)c(Oc4ccc5c(c4)CC(=O)N5)c3)cc2C(F)(F)F)CC1", "test": "binding, competition with immobilised ligand", "conditions": "1 µM", "remaining binding [%]": 100}
